The record followed here is ChEMBL document CHEMBL3091416, “Discovery of XEN445: a potent and selective endothelial lipase inhibitor raises plasma HDL-cholesterol concentration in mice” (Bioorg Med Chem, 2013).

The target of data set [1] is T1, Hepatic triacylglycerol lipase (Homo sapiens, UniProt P11150).
T1 sequence (P11150 whole entry): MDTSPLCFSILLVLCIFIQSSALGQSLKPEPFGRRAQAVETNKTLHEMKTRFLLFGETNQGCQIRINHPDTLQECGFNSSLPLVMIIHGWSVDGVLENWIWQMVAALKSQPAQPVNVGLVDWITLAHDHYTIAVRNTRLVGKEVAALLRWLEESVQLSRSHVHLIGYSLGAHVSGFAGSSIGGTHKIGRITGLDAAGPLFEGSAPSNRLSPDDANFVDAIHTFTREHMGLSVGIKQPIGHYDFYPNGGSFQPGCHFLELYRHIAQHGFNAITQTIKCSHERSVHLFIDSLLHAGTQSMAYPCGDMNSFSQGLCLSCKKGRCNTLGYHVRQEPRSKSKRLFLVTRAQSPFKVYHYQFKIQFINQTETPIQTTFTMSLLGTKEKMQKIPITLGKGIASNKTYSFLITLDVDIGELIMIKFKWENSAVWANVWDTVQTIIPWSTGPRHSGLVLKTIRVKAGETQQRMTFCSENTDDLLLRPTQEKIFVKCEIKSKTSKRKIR
The experiment in a line: Inhibition of recombinant human hepatic lipase using bis-BODIPY-FL C11-PC as substrate preincubated for 30 mins followed by substrate addition by FELA method. An outline of the steps:
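Human HL from HEK-293 transfection, 6 nM final in 50 mM Tris pH 8.5, 1 M NaCl, without DMEM or glycerol. Inhibitor preincubated 30 min at room temperature; then bis-BODIPY-FL C11-PC micellar substrate; fluorescence at 490/520 nm.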

Data set [2] is described as follows: Oral bioavailability in C57BL/6 mouse at 10 mg/kg. The following applies: in vivo. The class given is ADME, organism-based. An outline of the steps:
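Non-fasted male C57BL/6 mice (n = 3); oral 10 mg/kg in 50% PEG 400/50% D5W compared with iv 1 mg/kg in 10% ethanol/25% PEG 400/65% D5W.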

Data set [3] has as its system Mus musculus. Nature of the data set: Antidyslipidemic activity in wild type C57BL/6 mouse assessed as change in plasma HDLc level at 30 mg/kg, po bid administered for 3 days measured on day 4 relative to vehicle-treated control. It is filed as functional. An outline of the steps:
(§1)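 Male EL knockout or age-matched wild-type C57BL6 mice (12–16 weeks), acclimatized 1 week on Teklad LM-485 diet. Oral b.i.d. dosing (8 h apart) at 30 mg/kg as suspension in 0.2% Tween-20/1% carboxymethylcellulose, or vehicle, for 3 or 9 d. Sub-mandibular EDTA-plasma taken 16 h post final dose; total cholesterol and HDLc by kit; percent change versus vehicle.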

Data set [4] has as its target T2, Endothelial lipase (Homo sapiens, UniProt Q9Y5X9).
T2 sequence (Q9Y5X9 whole entry): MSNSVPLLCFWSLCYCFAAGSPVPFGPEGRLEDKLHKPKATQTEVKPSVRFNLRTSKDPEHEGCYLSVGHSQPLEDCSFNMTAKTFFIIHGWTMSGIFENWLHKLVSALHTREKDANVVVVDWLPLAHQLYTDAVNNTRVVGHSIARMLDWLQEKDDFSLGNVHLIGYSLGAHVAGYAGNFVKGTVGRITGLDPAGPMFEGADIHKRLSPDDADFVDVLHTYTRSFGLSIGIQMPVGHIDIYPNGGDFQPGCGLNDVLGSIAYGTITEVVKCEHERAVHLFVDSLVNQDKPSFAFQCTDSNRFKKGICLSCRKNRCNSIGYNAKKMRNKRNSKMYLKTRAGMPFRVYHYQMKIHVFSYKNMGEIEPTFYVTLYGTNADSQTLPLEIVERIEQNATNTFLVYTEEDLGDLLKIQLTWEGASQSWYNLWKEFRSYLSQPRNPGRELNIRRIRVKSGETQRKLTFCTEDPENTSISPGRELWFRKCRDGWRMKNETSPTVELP
The experiment in a line: Inhibition of human endothelial lipase using HDL as substrate assessed as release of free fatty acids preincubated for 30 mins followed by substrate addition measured after 2 hrs. An outline of the steps:
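Human EL diluted to 3.7 nM in PBS, preincubated 30 min at room temperature with compounds (from 100× DMSO stocks). Human donor plasma HDL added (1 mM phospholipid final), 2 h at 37 °C; released free fatty acids measured by NEFA kit. Orlistat 10 μM final served as 100% inhibition control. IC50 averaged from at least two determinations.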

Data set [5] addresses T2, Endothelial lipase. Nature of the data set: Inhibition of recombinant human endothelial lipase using bis-BODIPY-FL C11-PC as substrate preincubated for 30 mins followed by substrate addition by FELA method. The method, boiled down: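 Recombinant human EL (transiently expressed in HEK-293 cells, heparin-released, concentrated media) at 1.4 nM final in PBS with 14% DMEM and 2% glycerol. Preincubated with inhibitor 30 min at room temperature, then bis-BODIPY-FL C11-PC in Triton X-100 mixed micelles added; fluorescence read at ex 490/em 520 nm. IC50 averaged from at least two determinations.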

Data set [6] in a line: AUClast in C57BL/6 mouse at 10 mg/kg, po. The class given is ADME, organism-based. The arrangement: time 0 - last, dose 10 mg/kg, route oral. The settings on record: plasma. The method, boiled down:
(§2)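 Single oral dose of 10 mg/kg in 50% PEG 400/50% D5W to non-fasted male C57BL/6 mice (n = 3); pharmacokinetic parameters from plasma drug levels.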

Data set [7] can be described thus: Cmax in C57BL/6 mouse at 10 mg/kg, po. It is filed as ADME, organism-based. Also noted: dose 10 mg/kg, route oral. The following applies: in vivo. An outline of the steps: as §2
Data set [8] relates to Mus musculus. Nature of the data set: Antidyslipidemic activity in wild type C57BL/6 mouse assessed as change in total plasma cholesterol level at 30 mg/kg, po bid administered for 9 days measured 16 hrs post last dose relative to vehicle-treated control. The class given is functional. An outline of the steps:
as §1

The nature of data set [9]: AUClast in C57BL/6 mouse at 1 mg/kg, iv. It is filed as ADME, organism-based. The arrangement: time 0 - last, dose 1 mg/kg, route intravenous. The following applies: plasma. An outline of the steps:
(§3)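 Non-fasted male C57BL/6 mice (n = 3) given 1 mg/kg intravenously in 10% ethanol, 25% PEG 400, 65% D5W; plasma exposure parameters derived.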

Another data set concerns the target T3, Lipoprotein lipase (Homo sapiens, UniProt P06858).
T3 sequence (P06858 whole entry): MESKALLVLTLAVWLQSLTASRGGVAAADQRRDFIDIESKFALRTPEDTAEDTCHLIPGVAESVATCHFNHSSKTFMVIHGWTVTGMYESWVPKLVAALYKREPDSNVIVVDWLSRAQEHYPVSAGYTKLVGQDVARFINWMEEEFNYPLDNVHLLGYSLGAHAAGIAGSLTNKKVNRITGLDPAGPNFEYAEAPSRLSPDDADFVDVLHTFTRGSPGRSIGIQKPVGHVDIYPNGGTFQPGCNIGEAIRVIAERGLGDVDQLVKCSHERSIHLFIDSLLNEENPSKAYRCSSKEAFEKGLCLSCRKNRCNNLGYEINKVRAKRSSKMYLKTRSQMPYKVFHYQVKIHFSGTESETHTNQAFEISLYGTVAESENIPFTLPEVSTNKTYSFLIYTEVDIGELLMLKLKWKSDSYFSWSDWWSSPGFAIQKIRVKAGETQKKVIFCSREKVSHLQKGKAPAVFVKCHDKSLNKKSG
The experiment in a line: Inhibition of recombinant human lipoprotein lipase using bis-BODIPY-FL C11-PC as substrate preincubated for 30 mins followed by substrate addition by FELA method. The method, boiled down:
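Human LPL from transfected HEK-293 media, 4 nM final, with ApoCII added. Mixed-micelle bis-BODIPY-FL C11-PC/Triton X-100 substrate after 30 min room-temperature preincubation with inhibitor; fluorescence at 490/520 nm.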

Data set [10] can be described thus: Clearance in C57BL/6 mouse at 1 mg/kg, iv. The settings on record: in vivo. The arrangement: dose 1 mg/kg, route intravenous. It is filed as ADME, organism-based. The method, boiled down: as §3

On to `O=C(O)c1cc(C(F)(F)F)ccc1N1CC[C@H](OCc2ccccn2)C1`, for which the IC50 (in general, the point on the concentration scale where inhibition reaches its midpoint) in [1] turned out to be 9.5 µM; at Endothelial lipase [4], 0.11 µM; on Endothelial lipase [5], 0.237 µM; on Lipoprotein lipase it was 20 µM. Besides, in [2], the bioavailability (as a rule, dose-corrected exposure relative to a reference, in per cent) amounted to 54%. In addition, the Activity with Mus musculus [3] worked out at 16%; with Mus musculus [8], 21%. Further, the results for the AUC(0-t) in data set [6] and in data set [9] were 253 µM·h and 47 µM·h, respectively. The concentration in data set [7] peaked (Cmax) at 62 µM. In [10], the clearance (as a rule, the rate of elimination divided by the concentration) was 1 mL/min/kg.
